# In the library only some 2.8% were active in any assay of this set; here they are far more common.
# E-selectin induc – E-selectin induction on HUVECs | 0.37% of 260,000 active | HUVEC E-selectin immunofluorescence imaging; normalized: neutral wells 0, TNF-alpha wells 100 | activation, % at 7.58 µM | P16581;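 active = mean E-selectin-positive cell signal at least 10% of the positive control, reached in at least 60% of replicates, without over 20% cell loss; inconclusive = no rule given, readout overlaps actives, possibly toxicity-flagged; inactive = the rest, including those meeting only one limit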
#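 Test system: HUVEC | Signal: Immunofluorescence imaging | Read-out: Percent E-selectin-positive cells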
# SIRT5 block – sirtuin-5 (human) deacylase inhibition. Purified SirT5, succinyl-peptide AMC, trypsin-coupled fluorescence. 1.1% of 330,000 active. Q9NXA8. inhibition, % at 15 µM. AID 652115; in the data active = inhibition above about 15%; inconclusive = no clear call, values can overlap the other calls
# Target sequence (Q9NXA8 whole entry, looked up): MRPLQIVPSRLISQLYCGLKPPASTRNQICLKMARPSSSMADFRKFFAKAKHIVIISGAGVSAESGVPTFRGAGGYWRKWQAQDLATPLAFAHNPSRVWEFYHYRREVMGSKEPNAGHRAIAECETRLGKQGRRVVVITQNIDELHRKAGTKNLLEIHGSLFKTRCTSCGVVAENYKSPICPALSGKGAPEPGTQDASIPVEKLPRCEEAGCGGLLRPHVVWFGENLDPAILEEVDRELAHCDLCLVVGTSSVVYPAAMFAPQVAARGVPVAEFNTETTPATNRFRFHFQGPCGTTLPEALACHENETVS
# DENV2 CPE – DENV2-induced cell death inhibition; DENV2-infected cells, cytopathic effect rescue, plate reader; AID 651640; 1.7% of 350,000 active; CPE inhibition, % at 9.99 µM; in the data active = CPE inhibition above about 20%, passing the limit was not always enough; inconclusive = no clear call, values can overlap the other calls; tested in BHK-21 cells
# Hits are given with their value; 0 = inactive; ? = inconclusive; - = no result given.
SMILES,E-selectin induc,SIRT5 block,DENV2 CPE
COc1ccc(CN(C)C[C@@H]2OCCCC[C@@H](C)Oc3ccc(NS(=O)(=O)c4cn(C)cn4)cc3C(=O)N([C@H](C)CO)C[C@@H]2C)cc1,0,0,61
COc1ccc(S(=O)(=O)Nc2ccc3c(c2)CC(=O)N([C@@H](C)CO)C[C@@H](C)[C@H](CN(C)S(=O)(=O)c2ccc(C)cc2)O3)cc1,0,18.5,0
O=C(C1CCOCC1)N1CC(=O)N2[C@H](CO)[C@@H](c3ccc(-c4ccccc4F)cc3)[C@@H]2C1,0,0,0
CC(=O)N[C@@H]1CC[C@H](CCNC(=O)C2CCCC2)O[C@@H]1CO,0,0,0
O=C1c2ccccc2C(=O)N1CN(C(=O)c1ccccc1[N+](=O)[O-])c1ccc(F)cc1,0,0,0
COC(=O)c1c(-c2ccc(N(C)C)cc2)sc2ccc(OC)cc12,0,0,-
CO[C@H]1CN(C)C(=O)c2cc(NC(=O)C3CC3)ccc2OC[C@@H](C)N(C(=O)c2ccccc2)C[C@H]1C,0,0,0
C[C@@H]1CCCCO[C@H](CN(C)C)[C@@H](C)CN([C@H](C)CO)C(=O)c2cc(NC(=O)Nc3ccccc3)ccc2O1,0,-,-
C[C@H]1CCCCO[C@@H](CN(C)C(=O)Nc2ccc(C(F)(F)F)cc2)[C@@H](C)CN([C@@H](C)CO)C(=O)c2cc(NC(=O)NC3CCCCC3)ccc2O1,-,0,0
COCC(=O)N1CC2(C1)CN(C(=O)Nc1ccccc1F)[C@@H](CO)c1c2c2ccc(OC)cc2n1C,0,-,0
C[C@H](CO)N1C[C@H](C)[C@H](CN(C)C(=O)c2ccccc2F)Oc2ncc(C#Cc3ccc(F)cc3)cc2C1=O,0,0,0
COCC(=O)N1CC(=O)N2[C@H](CO)[C@H](c3ccc(-c4ccccc4F)cc3)[C@@H]2C1,0,0,0
CCCCn1c(N)c(N(CC(C)C)C(=O)c2cccc(S(=O)(=O)N3CCCCC3)c2)c(=O)[nH]c1=O,-,0,0
C[C@H]1CN([C@@H](C)CO)C(=O)c2cc(NC(=O)CCCCCC(=O)Nc3ccccc3N)ccc2O[C@H]1CN(C)Cc1ccc(Cl)c(Cl)c1,0,21,0
C[C@H](CO)N1C[C@H](C)[C@@H](CN(C)S(=O)(=O)c2cccs2)Oc2ccc(NS(=O)(=O)c3cn(C)cn3)cc2CC1=O,0,0,0
CO[C@H]1CN(C)C(=O)c2cc(NC(=O)CC(F)(F)F)ccc2OC[C@H](C)N(CC2CC2)C[C@H]1C,0,-,54
C[C@@H]1CCCCO[C@@H](CN(C)C(=O)Cc2ccccc2)[C@H](C)CN([C@H](C)CO)C(=O)c2cc(NS(=O)(=O)c3ccc(F)cc3)ccc2O1,0,-,0
CO[C@H]1CN(C)C(=O)c2cc(NC(=O)C3CCC3)ccc2OC[C@@H](C)N(C)C[C@H]1C,0,0,0
CC(C)(C)[S@](=O)N1Cc2cc(C(=O)NCc3ccc4c(c3)OCO4)nc(-c3cccc(-c4ccncc4)c3)c2[C@@H]1CCO,0,0,0
COC(=O)C1=C(C)N(Cc2cccc(C(F)(F)F)c2)C(=NCc2ccc(OC)cc2)NC1c1ccc(Cl)cc1 (stereo not drawn),0,-,0
Cc1noc(C)c1NC(=O)N[C@@H]1C=C[C@H](CC(=O)NCc2ccc(Cl)c(Cl)c2)O[C@H]1CO,0,0,?
C[C@H](O)C#Cc1ccc2c(c1)O[C@H](CN(C)Cc1ccc(-c3ccccc3)cc1)[C@@H](C)CN([C@@H](C)CO)S2(=O)=O,0,30,0
CCCc1nnc(SCC(=O)Nc2ccc3c(c2)OCCO3)n1CCOC,-,0,0
Cc1cccc(S(=O)(=O)N2CCCCN3[C@H](CO)[C@@H](c4ccc(-c5ccccc5)cc4)[C@@H]3C2)c1,-,15.6,0
COc1ccccc1CC(=O)NNS(=O)(=O)c1ccc([N+](=O)[O-])cc1,0,25,0
SMILES,E-selectin induc,SIRT5 block,DENV2 CPE
C[C@@H]1CCCCO[C@H](CN(C)C)[C@@H](C)CN([C@H](C)CO)C(=O)c2cc(NC(=O)c3ccncc3)ccc2O1,0,0,0
O=C(C1CCOCC1)N1[C@H](CO)[C@@H](c2ccccc2)C12CN(Cc1cccnc1)C2,0,0,97
COc1ccc(NC(=O)N(C)C[C@@H]2OCCCC[C@H](C)Oc3ccc(NC(=O)Nc4ccc(C(F)(F)F)cc4)cc3C(=O)N([C@@H](C)CO)C[C@H]2C)cc1,0,0,0
C[C@@H]1CCCCO[C@@H](CN(C)S(=O)(=O)c2ccc(F)cc2)[C@@H](C)CN([C@@H](C)CO)C(=O)c2cc(NS(=O)(=O)c3ccccc3)ccc2O1,0,16.2,0
CCCNC(=O)N1CC2(C1)[C@@H](c1ccccc1)[C@@H](CO)N2C(=O)C1CC1,0,0,0
CC1CCC(NC(=O)CN2C(=O)NC3(CCCCCC3)C2=O)CC1 (stereo not drawn),0,16,0
C[C@H]1CN([C@@H](C)CO)C(=O)c2c(c3ccccc3n2C)-c2ccccc2CO[C@H]1CN(C)C(=O)Nc1ccccc1,0,0,0
